Experimental findings from ChEMBL document CHEMBL4402601, “Discovery of a Silicon-Containing Pan-Genotype Hepatitis C Virus NS5A Inhibitor” (J Med Chem, 2020) are described below.

Data set [1] relates to Hepatitis C virus. In words: Resistance index, ratio of EC50 for Hepatitis C virus subtype 1a H77 subgenomic replicon expressing NS5A L31M mutant infected in human HuH7 cells to EC50 for Hepatitis C virus subtype 1a H77 subgenomic replicon expressing NS5A infected in human HuH7 cells. The class given is functional, Hepacivirus hominis. In a few lines: (§1)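 NS5A resistance-associated variants introduced into GT1a-H77 or GT1b-Con1 replicons. In transient assays, each variant replicon was electroporated into a Huh-7-derived cell line. Inhibition measured as drop in luciferase signal. Percent inhibition computed per concentration; EC50 from 4-parameter logistic nonlinear fit. Fold resistance is variant EC50 relative to the matching reference replicon.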
A general note: In antiviral work, replicon cells carry a viral genome segment that copies itself.

Data set [2] has as its system Hepatitis C virus. Put plainly: Resistance index, ratio of EC50 for Hepatitis C virus subtype 1a H77 subgenomic replicon expressing NS5A L31V mutant infected in human HuH7 cells to EC50 for Hepatitis C virus subtype 1a H77 subgenomic replicon expressing NS5A infected in human HuH7 cells. The class given is functional, Hepacivirus hominis.
Data set [3] in a line: Drug distribution in mouse liver at 10 mg/kg, po incubated for 0.5 hrs by UPLC-MS/MS analysis. Type of data set: ADME, organism-based. Particulars: read-out: Drug uptake. The procedure, abridged: (§2)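 Oral dosing in mice and rats; compound measured in plasma and liver by UPLC-MS/MS at each time point, n = 3 (mean ± SD). LPR is mean liver concentration divided by mean plasma concentration.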

Data set [4] has as its system Hepatitis C virus. In words: Antiviral activity against Hepatitis C virus subtype 1a H77 subgenomic replicon expressing NS5A Y93C mutant infected in human HuH7 cells assessed as reduction in viral replication incubated for 3 days by luciferase reporter gene assay. Type of data set: functional, organism-based, Hepacivirus hominis. Particulars: subtype 1a H77, Huh-7, 72 h. In a few lines:
as §1

Data set [5] is described as follows: Ratio of drug distribution in rat liver to drug distribution in rat plasma measured after 8 hrs by UPLC-MS/MS analysis. Type of data set: ADME, cell-free. The procedure, abridged: as §2
Data set [6] relates to Hepatitis C virus. In words: Antiviral activity against Hepatitis C virus subtype 1a H77 subgenomic replicon expressing NS5A Y93N mutant infected in human HuH7 cells assessed as reduction in viral replication incubated for 3 days by luciferase reporter gene assay. The class given is functional, organism-based, Hepacivirus hominis. To be noted: subtype 1a H77, Huh-7, 72 h. The procedure, abridged:
as §1

For data set [7], the system named is Hepatitis C virus. Put plainly: Antiviral activity against Hepatitis C virus subtype 1a H77 subgenomic replicon expressing NS5A L31V mutant infected in human HuH7 cells assessed as reduction in viral replication incubated for 3 days by luciferase reporter gene assay. Type of data set: functional, organism-based, Hepacivirus hominis. To be noted: subtype 1a H77, Huh-7, 72 h. The procedure, abridged:
as §1

Data set [8] can be described thus: Metabolic stability in mouse liver microsomes assessed as compound remaining at 1 uM incubated for 60 mins by UPLC-MS/MS analysis. Type of data set: ADME, Microsome. Particulars: read-out: Stability. In a few lines:
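Pooled mouse, rat or human liver microsomes (0.5 mg/mL) with 1 μM compound, 1 mM NADPH, 5 mM MgCl₂ and 100 mM potassium phosphate pH 7.4. Pre-incubated 5 min at 37 °C, started with NADPH, then run 60 min at 37 °C. Quenched with ice-cold acetonitrile containing internal standard; parent remaining measured by UPLC-MS/MS.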
On the technique in general: Liver microsomes are vesicles of endoplasmic reticulum, rich in cytochrome P450 enzymes.

Data set [9] relates to Hepatitis C virus. In words: Antiviral activity against Hepatitis C virus subtype 1b Con1 replicon expressing NS5A P32L mutant infected in human HuH7 cells assessed as reduction in viral replication incubated for 3 days by luciferase reporter gene assay. The class given is functional, organism-based, Hepacivirus hominis. To be noted: subtype 1b Con1, Huh-7, 72 h. The procedure, abridged: as §1

The test system of data set [10] is Hepatitis C virus. In words: Antiviral activity against Hepatitis C virus subtype 2a subgenomic replicon expressing NS5A infected in human HuH7 cells assessed as reduction in viral replication incubated for 3 days by luciferase reporter gene assay. Type of data set: functional, organism-based, Hepacivirus hominis. Particulars: Huh-7, 72 h.
The nature of data set [11]: Toxicity in mouse assessed as reduction in body weight at 300 mg/kg, po administered for 14 days and measured on day 14. The class given is organism-based. To be noted: in vivo, 336 h. In a few lines: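 Mice randomised after acclimation into two groups of 5 males and 5 females. Compound at 300 mg/kg or vehicle alone given once daily by oral gavage for 14 days. Clinical signs observed daily. Body weight and food intake recorded on day 1, then twice weekly. Animals killed after the 14th dose.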

Data set [12] in a line: Oral bioavailability in mouse at 10 mg/kg by UPLC-MS/MS analysis. The class given is ADME, organism-based. To be noted: in vivo. The procedure, abridged:
(§3)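 Overnight-fasted mice given a single 10 mg/kg oral dose in 2:2:96 (v/v) alcohol : Tween 80 : glucose injection. Plasma levels by UPLC-MS/MS. Bioavailability derived against a 2 mg/kg iv arm using the same formulation diluted 2.5 times with 10% glucose injection.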

Data set [13] is described as follows: Drug distribution in mouse plasma at 10 mg/kg, po incubated for 0.5 hrs by UPLC-MS/MS analysis. The class given is ADME, organism-based. In a few lines: as §2
Data set [14] is described as follows: Cmax in mouse at 10 mg/kg, po by UPLC-MS/MS analysis. Type of data set: ADME, organism-based. Details: dose 10 mg/kg, route oral. To be noted: in vivo. The procedure, abridged:
as §3

A word on the EC50: it is the concentration at which the effect is half-maximal. As usually defined, the Kp is the ratio of the level in a tissue or fluid to that in plasma or blood. In general, bioavailability refers to dose-corrected exposure relative to a reference, in per cent. In general, Cmax refers to the maximum level reached in the sampled fluid or tissue. For `COC(=O)N[C@H](C(=O)N1CCC[C@H]1C(=O)Nc1ccc([C@@H]2CC[C@@H](c3ccc(NC(=O)[C@@H]4CCCN4C(=O)[C@@H](NC(=O)OC)[C@@H](C)OC)cc3)N2c2cc(F)c(N3CC[Si](C)(C)CC3)c(F)c2)cc1)[C@@H](C)OC`, the “Ratio EC50” value came out at 9.9 with Hepatitis C virus [1] and 23 in the data set with Hepatitis C virus [2]. The concentration at 0.5 h was found to be 436 ng/g in [3] and 160 ng/mL in data set [13]. The EC50 with Hepatitis C virus [4] is greater than 0.25 nM; in the data set with Hepatitis C virus [6] it was greater than 0.25 nM; in the data set on Hepatitis C virus [7], 0.027 nM; with Hepatitis C virus [9], 0.00164 nM; in the data set on Hepatitis C virus [10], 0.00038 nM. In addition, the Kp at 8 h in [5] was 10.7. For the same compound, in data set [8], the remaining at 1 h, 1 µM is 60.4%. For the same compound, the Activity entry in data set [11] is “Non-Toxic”. In addition, the bioavailability in data set [12] worked out at 7.2%. For the same compound, in data set [14], the Cmax was found to be 454 ng/mL.
